Source: ChEMBL document CHEMBL1649236, “The structure of the dizinc subclass B2 metallo-beta-lactamase CphA reveals that the second inhibitory zinc ion binds in the histidine site” (Antimicrob Agents Chemother, 2009)

Tests used:
[1] = compound: O=C(Cc1cccs1)N[C@@H]1C(=O)N2C(C(=O)O)=C(/C=C/c3ccc([N+](=O)[O-])cc3[N+](=O)[O-])CS[C@H]12; assay: (§1) Ratio of Kcat to Km for Aeromonas hydrophila metallo-betalactamase CphA expressed in Escherichia coli BL21(DE3) by spectrophotometric analysis in presence of < 0.4 uM zinc ions
Method in brief: (§2)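 Steady-state kinetics (kcat, Km, kcat/Km) at 30°C in 15 mM cacodylate pH 6.5, no added Zn2+ (free [Zn2+] < 0.4 µM), enzyme as the mono-zinc form (one Zn per molecule). Substrates imipenem, nitrocefin and CENTA. N233A mutant from E. coli BL21 (DE3) pLysS Star, purified to homogeneity, mass checked by ESI-MS. Standard errors below 10%.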

[2] = compound: O=C(Cc1cccs1)N[C@@H]1C(=O)N2C(C(=O)O)=C(CSc3ccc([N+](=O)[O-])c(C(=O)O)c3)CS[C@H]12; assay: as §1; method in brief: as §2
[3] = compound: C[C@@H](O)[C@H]1C(=O)N2C(C(=O)O)=C(SCCNC=N)C[C@H]12; assay: as §1; method in brief: as §2
[4] = compound: O=C(Cc1cccs1)N[C@@H]1C(=O)N2C(C(=O)O)=C(/C=C/c3ccc([N+](=O)[O-])cc3[N+](=O)[O-])CS[C@H]12; assay: (§3) Activity of Aeromonas hydrophila metallo-betalactamase CphA expressed in Escherichia coli BL21(DE3) by spectrophotometric analysis in presence of < 0.4 uM zinc ions; method in brief: as §2
[5] = compound: O=C(Cc1cccs1)N[C@@H]1C(=O)N2C(C(=O)O)=C(CSc3ccc([N+](=O)[O-])c(C(=O)O)c3)CS[C@H]12; assay: as §3; method in brief: as §2
[6] = compound: C[C@@H](O)[C@H]1C(=O)N2C(C(=O)O)=C(SCCNC=N)C[C@H]12; assay: as §3; method in brief: as §2

B1: Metallo-beta-lactamase type 2 (Aeromonas hydrophila), P26918 (protein)
chain: MMKGWMKCGLAGAVVLMASFWGGSVRAAGMSLTQVSGPVYVVEDNYYVQENSMVYFGAKGVTVVGATWTPDTARELHKLIKRVSRKPVLEVINTNYHTDRAGGNAYWKSIGAKVVSTRQTRDLMKSDWAEIVAFTRKGLPEYPDLPLVLPNVVHDGDFTLQEGKVRAFYAGPAHTPDGIFVYFPDEQVLYGNCILKEKLGNLSFADVKAYPQTLERLKAMKLPIKTVIGGHDSPLHGPELIDHYEALIKAAPQS
For B1, the kcat/Km [1] was 6 M⁻¹ s⁻¹, the kcat/Km [2] was “Not Active” and the kcat/Km [3] was 3.5e+06 M⁻¹ s⁻¹. For the same protein, the Km [4] was 1300 µM, the kcat [4] was 0.008 s⁻¹ and the Km [5] was “Not Active”. The kcat [5] was “Not Active”, the Km [6] was 340 µM and the kcat [6] was 1200 s⁻¹.
